Data set [1] in a line: Hemolytic activity in human RBC assessed as hemoglobin release after 1 hr. Format: ADME, cell-based, Erythrocyte. Conditions: human red blood cells. The essentials: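 Human red blood cells were exposed to the compounds. The value is the HC50, the concentration that produces 50% hemolysis of the RBCs.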
Data set [2] relates to Escherichia coli. As to the kind of experiment: Antibacterial activity against Escherichia coli ATCC 25922 assessed as growth inhibition after 18 hrs by CLSI microbroth dilution assay. Format: functional. Conditions: ATCC 25922, 18 h. Background: Broth dilution looks for growth in wells or tubes with falling amounts of substance.
The test system of data set [3] is Staphylococcus aureus. As to the kind of experiment: Antibacterial activity against Staphylococcus aureus ATCC 27660 assessed as growth inhibition after 18 hrs by CLSI microbroth dilution assay. Format: functional. Conditions: ATCC 27660, 18 h.

The HC50 is the concentration giving 50% haemolysis. In general, MIC refers to the lowest concentration found to suppress growth.

In brackets after ≈: the same amount, converted by molar mass. Some results are limits rather than exact numbers.

For `NCCCOc1cc(OCCCN)cc(-c2cc(NC(=O)Cc3c[nH]c4ccccc34)cc(-c3cc(OCCCN)cc(OCCCN)c3)c2)c1`, the HC50 at 1 h in data set [1] stood at 519 µg/mL. In addition, the values for the MIC in data set [2] and in data set [3] were more than 50 µg/mL and 12.5 µg/mL (≈ 18 µM), respectively.
As to `NCCCOc1cc(OCCCN)cc(-c2cc(NC(=O)c3ccc4ccccc4c3)cc(-c3cc(OCCCN)cc(OCCCN)c3)c2)c1`, the 50% haemolytic concentration (HC50) at 1 h in data set [1] stood at 422 µg/mL. In addition, the MIC in data set [2] was more than 50 µg/mL; in data set [3], 6.25 µg/mL (≈ 9.03 µM).
Consider `NCCCOc1cc(OCCCN)cc(-c2cc(NC(=O)c3ccc(-c4ccccc4)cc3)cc(-c3cc(OCCCN)cc(OCCCN)c3)c2)c1`, for which the HC50 at 1 h in data set [1] amounted to 113 µg/mL. In addition, the MIC in data set [2] worked out at 25 µg/mL (≈ 34.8 µM); in data set [3], 1.56 µg/mL (≈ 2.17 µM).
For `NCCCOc1cc(OCCCN)cc(-c2cc(-c3ccccc3)cc(-c3cc(OCCCN)cc(OCCCN)c3)c2)c1` the same measures were 537 µg/mL, 3.13 µg/mL (≈ 5.23 µM) and 12.5 µg/mL (≈ 20.9 µM).
As to `Cc1ccc(-c2cc(-c3cc(OCCCN)cc(OCCCN)c3)cc(-c3cc(OCCCN)cc(OCCCN)c3)c2)cc1`, the HC50 at 1 h in data set [1] turned out to be 279 µg/mL. In addition, the values for the MIC in data set [2] and in data set [3] were 3.13 µg/mL (≈ 5.11 µM) and 0.78 µg/mL (≈ 1.27 µM), respectively.
For `NCCCOc1cc(OCCCN)cc(-c2cc(-c3cc(OCCCN)cc(OCCCN)c3)cc(-c3cc4ccccc4[nH]3)c2)c1` the same measures were 634 µg/mL, 6.25 µg/mL (≈ 9.8 µM) and 1.56 µg/mL (≈ 2.45 µM).
`CC(C)(C)c1ccc(-c2cc(-c3cc(OCCCN)cc(OCCCN)c3)cc(-c3cc(OCCCN)cc(OCCCN)c3)c2)cc1`: the HC50 at 1 h in data set [1] came out at 41 µg/mL. Also, the MIC in data set [2] is 3.13 µg/mL (≈ 4.78 µM); in data set [3], 1.56 µg/mL (≈ 2.38 µM).
With `NCCCOc1cc(OCCCN)cc(-c2cc(-c3cc(OCCCN)cc(OCCCN)c3)cc(-c3cc(C(F)(F)F)cc(C(F)(F)F)c3)c2)c1`, the HC50 at 1 h in data set [1] came to 34 µg/mL. Moreover, the MIC in data set [2] was found to be 6.25 µg/mL (≈ 8.51 µM); in data set [3], 1.56 µg/mL (≈ 2.12 µM).
As to `NCCCOc1cc(OCCCN)cc(-c2cc(NC(=O)c3ccccc3)cc(-c3cc(OCCCN)cc(OCCCN)c3)c2)c1`, the HC50 at 1 h in data set [1] is more than 1000 µg/mL. Besides, the MIC is more than 50 µg/mL in data set [2] and 50 µg/mL (≈ 77.9 µM) in data set [3].
Regarding Ac-GIGKFLKKAKKFGKAFVKILKK-NH2, the HC50 at 1 h in data set [1] was 120 µg/mL. Also, the MIC in data set [2] worked out at 16 µg/mL; in data set [3] it was 8 µg/mL.

The values are drawn from ChEMBL document CHEMBL2384935, “Role of Amphiphilicity in the Design of Synthetic Mimics of Antimicrobial Peptides with Gram-negative Activity” (ACS Med Chem Lett, 2013).
